In ChEMBL document CHEMBL1156951, “Oxazolomycins: natural product lead structures for novel antibacterials by click fragment conjugation” (2010):
Calls of active or inactive are those of the source. The calls are words filed in the database; no cut-off is given here.

Key:
Type in all cases: functional
Escherichia coli [1] = assay: Antibacterial activity against Escherichia coli X580 at 4 mg/ml by hole plate assay; conditions: for zone of inhibition at 4000 µg/mL: read-out: DIZ
In short: (§1)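 Hole-plate bioassay with samples at 4 mg/ml in 7:3 DMSO/H₂O, loaded into wells of bioassay plates and incubated overnight at 37 °C. The read-out was inhibition zone diameter in mm (±1 mm).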

Staphylococcus aureus = assay: Antibacterial activity against Staphylococcus aureus NCTC 6571 at 4 mg/ml by hole plate assay; in short: as §1
Escherichia coli [2] = assay: Antibacterial activity against Escherichia coli X580 assessed as zone of diameter per molar relative to cephalosporin
In short: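 Hole-plate agar diffusion: test solutions were loaded into wells of bioassay plates and incubated overnight at 37 °C. Inhibition zone diameters were measured, and relative potency was expressed as zone diameter per M of analyte against standards prepared with cephalosporin C.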

CCCCCCCCC#C[C@]1(O)C(C)(C)C(=O)N[C@@]1(CO)C(=O)OC
diameter of the inhibition zone (DIZ) (Escherichia coli [1]): inactive
diameter of the inhibition zone (DIZ) (Staphylococcus aureus): inactive

COC(=O)[C@]12CO[C@H](C(C)(C)C)N1C(=O)C(C)(C)[C@@]2(O)C#CCCCCn1cc(CNC(=O)C(C)(C)C(O)CCCCc2ccccc2)nn1 (stereo partly drawn)
zone of inhibition at 4000 µg/mL (Escherichia coli [1]): 13 mm
diameter of the inhibition zone (DIZ) (Staphylococcus aureus): inactive

COC(=O)[C@]12CO[C@H](C(C)(C)C)N1C(=O)C(C)(C)[C@@]2(O)CCCCCc1cc(CNC(=O)C(C)(C)C(O)c2ccccc2)on1 (stereo partly drawn)
diameter of the inhibition zone (DIZ) (Escherichia coli [1]): inactive
diameter of the inhibition zone (DIZ) (Staphylococcus aureus): inactive

COC(=O)[C@]12CO[C@H](C(C)(C)C)N1C(=O)C(C)(C)[C@@]2(O)C#CCCCCn1cc(CNC(=O)C(C)(C)C(O)c2ccccc2)nn1 (stereo partly drawn)
zone of inhibition at 4000 µg/mL (Escherichia coli [1]): 14 mm
diameter of the inhibition zone (DIZ) (Staphylococcus aureus): inactive

CCCCCCCC(O)C(C)(C)C(=O)NCc1cc(CCCCC[C@]2(O)C(C)(C)C(=O)N[C@@]2(CO)C(=O)OC)no1 (stereo partly drawn)
Activity (Escherichia coli [2]): 0.2%
zone of inhibition at 4000 µg/mL (Escherichia coli [1]): 17 mm
diameter of the inhibition zone (DIZ) (Staphylococcus aureus): inactive

COC(=O)[C@]12CO[C@H](C(C)(C)C)N1C(=O)C(C)(C)[C@@]2(O)CCCCCc1cc(CNC(=O)C(C)(C)C(O)CCCCc2ccccc2)on1 (stereo partly drawn)
zone of inhibition at 4000 µg/mL (Escherichia coli [1]): 15 mm
diameter of the inhibition zone (DIZ) (Staphylococcus aureus): inactive

COC(=O)[C@]12CO[C@H](C(C)(C)C)N1C(=O)C(C)(C)[C@@]2(O)C#CCNC(=O)C(C)(C)C(O)c1ccccc1 (stereo partly drawn)
Activity (Escherichia coli [2]): 0.1%
zone of inhibition at 4000 µg/mL (Escherichia coli [1]): 17 mm
diameter of the inhibition zone (DIZ) (Staphylococcus aureus): inactive

COC(=O)[C@]12CO[C@H](C(C)(C)C)N1C(=O)C(C)(C)[C@@]2(O)C#CCCCCO
diameter of the inhibition zone (DIZ) (Escherichia coli [1]): inactive
diameter of the inhibition zone (DIZ) (Staphylococcus aureus): inactive

COC(=O)[C@]12CO[C@H](C(C)(C)C)N1C(=O)C(C)(C)[C@@]2(O)C#Cc1ccccc1
diameter of the inhibition zone (DIZ) (Escherichia coli [1]): inactive
zone of inhibition at 4000 µg/mL (Staphylococcus aureus; read-out: DIZ): 13 mm

COC(=O)[C@]1(CO)NC(=O)C(C)(C)[C@@]1(O)C#CCNC(=O)C(C)(C)C(O)c1ccccc1 (stereo partly drawn)
diameter of the inhibition zone (DIZ) (Escherichia coli [1]): inactive
diameter of the inhibition zone (DIZ) (Staphylococcus aureus): inactive

CCCCCCCC(O)C(C)(C)C(=O)NCc1cn(CCCCC#C[C@]2(O)C(C)(C)C(=O)N3[C@@H](C(C)(C)C)OC[C@@]32C(=O)OC)nn1 (stereo partly drawn)
zone of inhibition at 4000 µg/mL (Escherichia coli [1]): 14 mm
diameter of the inhibition zone (DIZ) (Staphylococcus aureus): inactive

CC1(C)C(=O)N[C@@](CO)(C(=O)O)[C@]1(O)C#Cc1ccccc1
diameter of the inhibition zone (DIZ) (Escherichia coli [1]): inactive
diameter of the inhibition zone (DIZ) (Staphylococcus aureus): inactive

COC(=O)[C@]1(CO)NC(=O)C(C)(C)[C@@]1(O)C#CCCCCn1cc(CNC(=O)C(C)(C)C(O)c2ccccc2)nn1 (stereo partly drawn)
zone of inhibition at 4000 µg/mL (Escherichia coli [1]): 15 mm
diameter of the inhibition zone (DIZ) (Staphylococcus aureus): inactive

CCCCCCCC(O)C(C)(C)C(=O)NCc1cn(CCCCC#C[C@]2(O)C(C)(C)C(=O)N[C@@]2(CO)C(=O)OC)nn1 (stereo partly drawn)
diameter of the inhibition zone (DIZ) (Escherichia coli [1]): inactive
diameter of the inhibition zone (DIZ) (Staphylococcus aureus): inactive

COC(=O)[C@]1(CO)NC(=O)C(C)(C)[C@@]1(O)CCCCCc1cc(CNC(=O)C(C)(C)C(O)c2ccccc2)on1 (stereo partly drawn)
zone of inhibition at 4000 µg/mL (Escherichia coli [1]): 13 mm
diameter of the inhibition zone (DIZ) (Staphylococcus aureus): inactive

CCCCCCCC(O)C(C)(C)C(=O)NCc1cc(CCCCC[C@]2(O)C(C)(C)C(=O)N3[C@@H](C(C)(C)C)OC[C@@]32C(=O)OC)no1 (stereo partly drawn)
diameter of the inhibition zone (DIZ) (Escherichia coli [1]): inactive
diameter of the inhibition zone (DIZ) (Staphylococcus aureus): inactive

COC(=O)[C@]12CO[C@H](C(C)(C)C)N1C(=O)C(C)(C)[C@@]2(O)C#CCCCCBr
Activity (Escherichia coli [2]): 0.05%
zone of inhibition at 4000 µg/mL (Escherichia coli [1]): 14 mm
diameter of the inhibition zone (DIZ) (Staphylococcus aureus): inactive

CCCCCCCCC#C[C@]1(O)C(C)(C)C(=O)N2[C@@H](C(C)(C)C)OC[C@@]21C(=O)OC
diameter of the inhibition zone (DIZ) (Escherichia coli [1]): inactive
diameter of the inhibition zone (DIZ) (Staphylococcus aureus): inactive

COC(=O)[C@]1(CO)NC(=O)C(C)(C)[C@@]1(O)C#CCCCCn1cc(CNC(=O)C(C)(C)C(O)CCCCc2ccccc2)nn1 (stereo partly drawn)
zone of inhibition at 4000 µg/mL (Escherichia coli [1]): 14 mm
diameter of the inhibition zone (DIZ) (Staphylococcus aureus): inactive

COC(=O)[C@]12CO[C@H](C(C)(C)C)N1C(=O)C(C)(C)[C@@]2(O)CCCCCCO
diameter of the inhibition zone (DIZ) (Escherichia coli [1]): inactive
diameter of the inhibition zone (DIZ) (Staphylococcus aureus): inactive

COC(=O)[C@]1(CO)NC(=O)C(C)(C)[C@@]1(O)C#Cc1ccccc1
diameter of the inhibition zone (DIZ) (Escherichia coli [1]): inactive
diameter of the inhibition zone (DIZ) (Staphylococcus aureus): inactive

COC(=O)[C@]1(CO)NC(=O)C(C)(C)[C@@]1(O)CCCCCc1cc(CNC(=O)C(C)(C)C(O)CCCCc2ccccc2)on1 (stereo partly drawn)
Activity (Escherichia coli [2]): 0.1%
zone of inhibition at 4000 µg/mL (Escherichia coli [1]): 14 mm
diameter of the inhibition zone (DIZ) (Staphylococcus aureus): inactive
